Active and inactive are the calls of the source. No cut-off for these calls is given here.
Key:
Rattus norvegicus [1] = experiment: Anticonvulsant activity in Sprague-Dawley rat assessed as protection against maximal electroshock-induced seizure at 30 mg/kg, ip after 1 hr
Mus musculus [2] = experiment: Anticonvulsant activity in CF1 mouse assessed as protection against maximal electroshock-induced seizure up to 300 mg/kg, ip after 30 mins to 4 hrs; assay type: functional, organism-based; design: dose 300 mg/kg
Method in brief: (§1)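 Phase I screen in mice: compounds suspended in 30% poly(ethylene glycol) 400 and given ip at three dose levels (30, 100 and 300 mg/kg). Anticonvulsant protection (MES, scPTZ) and neurologic toxicity by rotorod (inability to grasp) recorded 30 min and 4 h after dosing. Results were reported as animals affected over animals tested. Class 1 means activity at ≤100 mg/kg; class 3 means no activity at 300 mg/kg.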

Mus musculus [3] = experiment: Anticonvulsant activity in CF1 mouse assessed as protection against subcutaneous pentylenetetrazole-induced seizure at 300 mg/kg, ip after 30 mins; assay type: functional, organism-based; design: dose 300 mg/kg
Method in brief: as §1

Mus musculus [4] = experiment: Neurotoxicity in CF1 mouse up to 300 mg/kg, ip after 30 mins to 4 hrs by rotarod test; assay type: toxicity, organism-based; design: dose 300 mg/kg, route intraperitoneal; details: in vivo
Method in brief: as §1

Rattus norvegicus [5] = experiment: Anticonvulsant activity in Sprague-Dawley rat assessed as protection against subcutaneous pentylenetetrazole-induced seizure at 30 mg/kg, ip after 4 hrs; assay type: functional, organism-based; design: dose 30 mg/kg
[6] = Neurotoxicity in rat; assay type: toxicity, organism-based; details: in vivo
Method in brief: (§2)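 Phase VIB in male Sprague-Dawley rats dosed ip. The median effective dose (MES ED50) and median neurotoxic dose (TD50) were determined with confidence limits. Protective index was calculated as TD50/ED50.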

Rattus norvegicus [7] = species on record: Rattus norvegicus; experiment: Protective index, ratio of TD50 for rat to ED50 for rat
Method in brief: as §2

Rattus norvegicus [8] = species on record: Rattus norvegicus; experiment: Anticonvulsant activity in rat assessed as protection against maximal electroshock-induced seizure; assay type: functional
Method in brief: as §2

Mus musculus [9] = experiment: Neurotoxicity in CF1 mouse assessed as myoclonic jerks at 100 mg/kg, ip after 4 hrs by rotarod test; assay type: toxicity, organism-based; design: dose 100 mg/kg, route intraperitoneal; details: in vivo
Method in brief: as §1

Mus musculus [10] = experiment: Toxicity in CF1 mouse assessed as mortality at 30 mg/kg, ip after 4 hrs; assay type: organism-based; design: dose 30 mg/kg, route intraperitoneal; details: in vivo
Mus musculus [11] = experiment: Toxicity in CF1 mouse assessed as mortality at 30 mg/kg, ip after 30 mins; assay type: organism-based; design: dose 30 mg/kg, route intraperitoneal; details: in vivo, 0.5 h
Mus musculus [12] = experiment: Neurotoxicity in CF1 mouse assessed as muscle spasms at 100 to 300 mg/kg, ip after 30 mins by rotarod test; assay type: toxicity, organism-based, Muscle tissue; design: dose 100-300 mg/kg, route intraperitoneal; details: in vivo, 0.5 h
Method in brief: as §1

Mus musculus [13] = experiment: Neurotoxicity in CF1 mouse at 300 mg/kg, ip after 30 mins by rotarod test; assay type: toxicity, organism-based; design: dose 300 mg/kg, route intraperitoneal; details: in vivo, 0.5 h
Method in brief: as §1

Mus musculus [14] = experiment: Neurotoxicity in CF1 mouse assessed as muscle spasms at 100 mg/kg, ip by rotarod test; assay type: toxicity, organism-based, Muscle tissue; design: dose 100 mg/kg, route intraperitoneal; details: in vivo
Method in brief: as §1

Mus musculus [15] = experiment: Neurotoxicity in CF1 mouse at 100 mg/kg, ip by rotarod test; assay type: toxicity, organism-based; design: dose 100 mg/kg, route intraperitoneal; details: in vivo
Method in brief: as §1

Mus musculus [16] = experiment: Neurotoxicity in CF1 mouse assessed as muscle spasms at 300 mg/kg, ip by rotarod test; assay type: toxicity, organism-based, Muscle tissue; design: dose 300 mg/kg, route intraperitoneal; details: in vivo
Method in brief: as §1

Mus musculus [17] = experiment: Anticonvulsant activity in CF1 mouse assessed as protection against maximal electroshock-induced seizure at 100 mg/kg, ip after 30 mins; assay type: functional, organism-based; design: dose 100 mg/kg
Method in brief: as §1

Mus musculus [18] = experiment: Anticonvulsant activity in CF1 mouse assessed as protection against maximal electroshock-induced seizure at 300 mg/kg, ip after 30 mins to 4 hrs; assay type: functional, organism-based; design: dose 300 mg/kg
Method in brief: as §1

Mus musculus [19] = experiment: Neurotoxicity in CF1 mouse at 300 mg/kg, ip after 30 mins to 4 hrs by rotarod test; assay type: toxicity, organism-based; design: dose 300 mg/kg, route intraperitoneal; details: in vivo
Method in brief: as §1

Mus musculus [20] = experiment: Neurotoxicity in CF1 mouse at 100 mg/kg, ip after 30 mins by rotarod test; assay type: toxicity, organism-based; design: dose 100 mg/kg, route intraperitoneal; details: in vivo, 0.5 h
Method in brief: as §1

Mus musculus [21] = experiment: Neurotoxicity in CF1 mouse at 300 mg/kg, ip after 4 hrs by rotarod test; assay type: toxicity, organism-based; design: dose 300 mg/kg, route intraperitoneal; details: in vivo
Method in brief: as §1

Mus musculus [22] = experiment: Anticonvulsant activity in CF1 mouse assessed as protection against maximal electroshock-induced seizure at 100 mg/kg, ip after 15 mins; assay type: functional, organism-based; design: dose 100 mg/kg
[23] = Neurotoxicity in ip dosed Sprague-Dawley rat by rotarod test; assay type: toxicity, organism-based; details: in vivo
Method in brief: as §2

Rattus norvegicus [24] = experiment: Anticonvulsant activity in ip dosed Sprague-Dawley rat assessed as protection against maximal electroshock-induced seizure; assay type: functional
Method in brief: as §2

Rattus norvegicus [25] = species on record: Rattus norvegicus; experiment: Protective index, ratio of TD50 for Sprague-Dawley rat by rotarod test to ED50 for Sprague-Dawley rat by MES test

SMILES: Cc1cc(NC2=CC(=O)CCC2)no1
- Activity (Rattus norvegicus [1]): Active
- Activity (Mus musculus [2]): inactive
- Activity (Mus musculus [3]): Active
- Activity (Mus musculus [4]): Non-toxic
- Activity (Rattus norvegicus [5]): Active

SMILES: Cc1cc(C(=O)Nc2c(C)cccc2C)no1
- TD50 [6]: > 500 mg/kg
- PI (Rattus norvegicus [7]): >90.9
- ED50 (Rattus norvegicus [8]): 5.5 mg/kg

SMILES: CC1(C)CC(=O)C=C(N)C1
- Activity (Mus musculus [9]): Toxic
- Activity (Mus musculus [10]): Toxic
- Activity (Mus musculus [2]): inactive
- Activity (Mus musculus [11]): Toxic
- Activity (Mus musculus [3]): inactive
- Activity (Mus musculus [12]): Toxic

SMILES: Cc1oncc1CNC1=CC(=O)CC(C)C1 (stereo unspecified)
- Activity (Mus musculus [2]): inactive
- Activity (Mus musculus [3]): inactive

SMILES: NC1=CC(=O)CCC1
- Activity (Mus musculus [13]): Toxic
- Activity (Mus musculus [14]): Toxic
- Activity (Mus musculus [2]): inactive
- Activity (Mus musculus [15]): Toxic
- Activity (Mus musculus [3]): inactive

SMILES: CC1CC(=O)C=C(N)C1 (stereo unspecified)
- Activity (Mus musculus [13]): Toxic
- Activity (Mus musculus [16]): Toxic
- Activity (Mus musculus [14]): Toxic
- Activity (Mus musculus [2]): inactive
- Activity (Mus musculus [3]): inactive

SMILES: Cc1cccc(C)c1NC(=O)c1conc1C
- TD50 [6]: > 500 mg/kg
- PI (Rattus norvegicus [7]): >56.2
- ED50 (Rattus norvegicus [8]): 8.9 mg/kg

SMILES: Cc1cc(NC2=CC(=O)C(C(=O)OC(C)(C)C)C(C(F)(F)F)C2)no1 (stereo unspecified)
- Activity (Mus musculus [2]): inactive
- Activity (Mus musculus [3]): inactive

SMILES: Cc1cc(NC(=O)c2c(C)cccc2C)no1 [SORETOLIDE]
- TD50 [6]: > 500 mg/kg
- PI (Rattus norvegicus [7]): >54.3
- ED50 (Rattus norvegicus [8]): 9.2 mg/kg

SMILES: Cc1cc(NC2=CC(=O)CC(C)(C)C2)no1
- Activity (Mus musculus [17]): Active
- Activity (Mus musculus [18]): Active
- Activity (Mus musculus [3]): inactive
- Activity (Mus musculus [19]): Toxic
- Activity (Mus musculus [20]): Toxic

SMILES: Cc1cc(C(=O)NC2=CC(=O)CC(C)C2)no1 (stereo unspecified)
- Activity (Mus musculus [21]): Toxic
- Activity (Mus musculus [13]): Toxic
- Activity (Mus musculus [2]): inactive
- Activity (Mus musculus [3]): inactive

SMILES: Cc1cc(C(=O)NC2=CC(=O)CCC2)no1
- Activity (Mus musculus [2]): inactive
- Activity (Mus musculus [3]): inactive

SMILES: Cc1cc(C(=O)NC2=CC(=O)CC(C)(C)C2)no1
- Activity (Mus musculus [2]): inactive
- Activity (Mus musculus [3]): inactive

SMILES: CCOC(=O)C1C(=O)C=C(Nc2cc(C)on2)CC1C (stereo unspecified)
- TD50 [6]: > 500 mg/kg
- PI (Rattus norvegicus [7]): >7.3
- ED50 (Rattus norvegicus [8]): 68.9 mg/kg

SMILES: Cc1cc(NC2=CC(=O)C(C(=O)OC(C)(C)C)C(C)C2)no1 (stereo unspecified)
- TD50 [6]: > 500 mg/kg
- PI (Rattus norvegicus [7]): >17.8
- ED50 (Rattus norvegicus [8]): 28.1 mg/kg

SMILES: Cc1cc(NC2=CC(=O)CC(C)C2)no1 (stereo unspecified)
- Activity (Mus musculus [22]): Active
- TD50 [23]: > 120 mg/kg
- Activity (Mus musculus [3]): Active
- ED50 (Rattus norvegicus [24]): 66 mg/kg
- Activity (Mus musculus [20]): Toxic
- PI (Rattus norvegicus [25]): 1.8

SMILES: Cc1oncc1CNC1=CC(=O)CC(C)(C)C1
- Activity (Mus musculus [2]): inactive
- Activity (Mus musculus [3]): inactive

— ChEMBL document CHEMBL1955807, “Enaminones 12. An explanation of anticonvulsant activity and toxicity per Linus Pauling's clathrate hypothesis” (Eur J Med Chem, 2012)
